Compound activity (PubChem BioAssay)
KDM4C inh: inhibitors of GASC-1 (KDM4C) histone demethylase, primary screen, biochemical, single concentration HTS | inhibition, % at 12.5 µM | Lysine-specific demethylase 4C (Homo sapiens), Q9H3R0 | AID 720574, 2013 | GST-KDM4C 2-372, H3K9me3 peptide, LANCE TR-FRET | 0.15% of 96,000 active;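 active = mean replicate inhibition above about 25%, with at least 55% of replicates also reaching it, limit read from the data, passing the limit was not always enough; inconclusive = only one of those two conditions met; inactive = neither condition met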
Target sequence (Q9H3R0 2-372 limits assumed): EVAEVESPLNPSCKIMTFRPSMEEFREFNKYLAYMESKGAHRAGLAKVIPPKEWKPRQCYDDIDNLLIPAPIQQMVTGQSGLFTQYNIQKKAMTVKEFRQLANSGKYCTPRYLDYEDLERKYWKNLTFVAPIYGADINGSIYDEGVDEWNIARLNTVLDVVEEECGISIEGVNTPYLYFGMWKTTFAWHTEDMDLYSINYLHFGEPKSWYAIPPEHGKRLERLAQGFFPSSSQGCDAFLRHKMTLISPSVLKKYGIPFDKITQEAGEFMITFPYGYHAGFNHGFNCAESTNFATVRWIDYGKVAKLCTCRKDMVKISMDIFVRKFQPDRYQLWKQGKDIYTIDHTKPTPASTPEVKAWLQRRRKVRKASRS
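System – N-terminal GST-fused human GASC-1 (KDM4C) fragment, residues 2-372 · Input – enzyme final amount 10 nM · Technique – LANCE TR-FRET, Eu antibody, ULight-streptavidin, EDTA, ex 340 nm, em 618/671 nm · Medium – HEPES buffer, pH 7.5, plus ascorbate · Incubation – enzyme reaction 30 min, then detection 60 min, both room temperature · Reagent – H3K9me3 peptide with Fe(II)/2OG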
IDH1 mut inh: inhibitors of IDH1 R132H reductase, primary screen, biochemical, plate reader, single point | Isocitrate dehydrogenase [NADP] cytoplasmic (Homo sapiens), O75874 | diaphorase/resazurin fluorescence, 60 min | inhibition, % at 10 µM | 0.18% of 70,000 active | AID 624101, 2012; in the data active = inhibition above about 34%; inconclusive = no clear call, values can overlap the other calls; inactive = below about 11%
T cruzi growth-1: T. cruzi intracellular proliferation inhibitors, primary screen, cell-based, beta-gal Tulahuen parasites, NIH3T3 host, luminescence | inhibition, % at 8.34 µM | 5.9% of 77,000 active | T. cruzi beta-gal in NIH3T3, GalScreen luminescence, 90 h;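 active = mean inhibition above about 93%, with at least 55% of replicates each passing it, limit read from the data, passing the limit was not always enough; inconclusive = only one of those two conditions holds; inactive = neither condition holds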
Pf Dd2 growth: P. falciparum Dd2 growth inhibitors, primary screen, SYBR Green fluorescence, single dose replicates; 72 h; hits give low values; activity change, % at 10 µM; 2.3% of 94,000 active; AID 1159554, 2015; in the data active = activity change below about -80%; inconclusive = no clear call, values can overlap the other calls
T cruzi growth-2: T. cruzi intracellular proliferation inhibitors, confirmation, cell-based, NIH3T3 host, beta-gal parasite, luminescence, cherry-pick. shares compounds with T cruzi growth-1. T. cruzi beta-gal in NIH3T3, GalScreen luminescence, 90 h. inhibition, % at 8.35 µM. 72% of 5,600 active. AID 651739, 2012;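 active = mean replicate inhibition above about 95% and at least 55% of replicates individually reaching it, limit read from the data; inconclusive = only one of the two criteria is met; inactive = neither criterion is met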
T cruzi growth-3: inhibitors of intracellular T. cruzi replication, confirmation, NIH3T3 host cells, beta-gal parasites, cherry-pick, set 2. shares compounds with T cruzi growth-1. T. cruzi beta-gal in NIH3T3, GalScreen luminescence, 90 h. inhibition, % at 2.09 µM. 21% of 5,600 active. AID 651740, 2012;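 active = mean inhibition above about 95%, with at least 55% of replicates also reaching it, limit read from the data; inconclusive = meets just one of the two conditions; inactive = meets neither condition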
NIH3T3 tox: cytotoxicity in mouse NIH/3T3 fibroblasts, confirmation, cytotoxicity control for T. cruzi proliferation inhibitor project, cell-based, cherry-pick, single point; 14% of 5,600 active; NIH/3T3 viability, CellTiter-Glo ATP luminescence, 90 h; shares compounds with T cruzi growth-1; cytotoxicity (signal decrease), % at 8.35 µM;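 active = mean signal decrease across replicates above about 35% based on untreated-well scatter, with enough replicates individually passing, limit read from the data; inconclusive = no rule stated though some were filed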
3T3 cytotox 2: NIH/3T3 fibroblast cytotoxicity, confirmation, cytotoxicity control, cell-based, cherry-pick, single point, set 2. inhibition, % at 24.9 µM. 56% of 5,600 active. AID 651744, 2012. NIH/3T3 viability, CellTiter-Glo ATP luminescence, 90 h. shares compounds with T cruzi growth-1;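 active = mean loss of cell viability signal at or above a set limit, and enough replicates individually reaching it; inconclusive = meets only the mean limit or only the replicate share; inactive = meets neither condition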
A number is an active result; - = inactive; ? = inconclusive; . = no result given; + = active, no number. A selection: hits, their analogues and other compounds. The true share with any hit is near 5.8%.

SMILES	KDM4C inh	IDH1 mut inh	T cruzi growth-1	Pf Dd2 growth	T cruzi growth-2	T cruzi growth-3	NIH3T3 tox	3T3 cytotox 2
C[C@H](CO)N1C[C@H](C)[C@@H](CN(C)C(=O)Nc2ccc(F)cc2)Oc2cc(-c3ccncc3)ccc2S1(=O)=O	-	-	-	-	.	.	.	.
C[C@@H]1CN([C@@H](C)CO)C(=O)c2cccc(NC(=O)Nc3ccc(F)cc3)c2O[C@@H]1CN(C)C(=O)Nc1ccc(C(F)(F)F)cc1	-	-	?	-	111.4	-	-	40.3
C[C@H]1CN([C@@H](C)CO)C(=O)c2c(c3ccccc3n2C)-c2ccccc2CO[C@@H]1CN(C)C(=O)c1cc(Cl)cc(Cl)c1	-	.	.	?	.	.	.	.
Cc1ccc(S(=O)(=O)N(C)C[C@H]2Oc3ccc(NS(=O)(=O)c4ccc(F)cc4)cc3CC(=O)N([C@H](C)CO)C[C@H]2C)cc1	-	-	-	-	.	.	.	.
CN(C)CC(=O)N1[C@@H]2c3ccc(-c4ccc(F)cc4)c(=O)n3C[C@@H]2[C@@H](CO)[C@@H]1C(=O)NC1CCCC1	-	.	101	-	-	-	-	-
CC(C)C#Cc1ccc([C@@H]2[C@@H](CO)N3C(=O)CN(C(=O)c4ccc5c(c4)OCO5)C[C@H]23)cc1	-	.	.	-	.	.	.	.
Cc1ccc(-c2ccc([C@@H]3[C@@H](CO)N4CCCCN(C(=O)c5ccc(F)cc5)C[C@H]34)cc2)cc1	-	.	104	-	108	-	-	104
Cc1ccc(-c2ccc3c(c2)O[C@@H](CN(C)C(=O)Nc2ccc(F)cc2)[C@H](C)CN([C@H](C)CO)S3(=O)=O)cc1	-	-	-	-	.	.	.	.
COc1ccc(CNC(=O)C[C@@H]2C[C@H]3c4cc(N(C)C)ccc4O[C@H]3[C@@H](CO)O2)cc1	-	-	-	-	.	.	.	.
O=C(C[C@H]1CC[C@@H]2[C@H](COC[C@@H](O)CN2C(=O)Nc2ccc(Cl)c(Cl)c2)O1)NCc1ccc(Cl)cc1	-	.	102	-	100	-	38	56
COc1cccc(NC(=O)N2[C@H](CO)[C@H](c3ccccc3)[C@@H]2CNC(C)C)c1	-	.	115	-	-	-	-	-
COc1ccc(S(=O)(=O)N(C)C[C@@H]2Oc3cc(C#CC4CC4)ccc3S(=O)(=O)N([C@@H](C)CO)C[C@@H]2C)cc1	-	.	110	-	104	101	-	27
C[C@@H]1CCCCO[C@H](CN(C)Cc2ccc(C(F)(F)F)cc2)[C@H](C)CN([C@H](C)CO)C(=O)c2cc(NS(=O)(=O)c3cccs3)ccc2O1	-	.	101	-	99	117	-	105
O=C(NCC[C@@H]1CC[C@H](NC(=O)c2ccncc2)[C@H](CO)O1)Nc1ccc(Cl)cc1	-	-	101.2	-	96.8	-	-	-
CCc1csc(N2[C@@H](C#N)[C@H](c3ccc(-c4ccc(F)cc4)cc3)[C@@H]2CO)n1	-	.	105	-	102	-	-	-
O=C(O)[C@@H]1[C@@H](CO)[C@@H]2Cn3c(ccc(/C=C/c4ccccc4)c3=O)[C@@H]2N1Cc1ccc2c(c1)OCO2	-	.	101.6	.	-	-	-	100.8
Cc1ccc(C)c(C(Nc2ccccn2)c2cc(Cl)c3cccnc3c2O)c1 (configuration not stated)	.	-	.	.	.	.	.	.
N#C[C@H]1[C@@H](c2ccccc2-c2ccccc2)[C@@H](CO)N1C(=O)Cc1ccncc1	-	.	.	-	.	.	.	.
CCc1csc(N2[C@@H](C#N)[C@@H](c3ccc(-c4ccc(F)cc4)cc3)[C@@H]2CO)n1	-	.	98	-	98	-	49	83
CC(C)NC(=O)N(C)C[C@H]1OCCCC[C@H](C)Oc2ccc(NC(=O)c3ccncc3)cc2C(=O)N([C@@H](C)CO)C[C@H]1C	-	-	-	-	.	.	.	.
CC(C)CC#Cc1ccc2c(c1)O[C@@H](CN(C)Cc1ccccc1)[C@@H](C)CN([C@H](C)CO)S2(=O)=O	-	-	-	-	.	.	.	.
C[C@@H]1CCCCO[C@H](CN(C)C(=O)Nc2ccc(C(F)(F)F)cc2)[C@H](C)CN([C@@H](C)CO)C(=O)c2cc(NC(=O)Nc3ccc(F)cc3)ccc2O1	-	.	111	-	106	118	-	-
N#C[C@H]1[C@@H](c2ccc(/C=C/c3ccccc3)cc2)[C@@H](CO)N1C(=O)C1CCCCC1	-	.	97.9	-	96.3	?	-	90.2
C[C@@H]1CCCCO[C@H](CN(C)S(=O)(=O)c2ccc(Cl)cc2)[C@@H](C)CN([C@@H](C)CO)C(=O)c2cc(N(C)C)ccc2O1	-	-	99.9	-	111.4	-	-	-
Cc1ccc(-c2ccc3c(c2)O[C@@H](CN(C)C(=O)NC(C)C)[C@H](C)CN([C@@H](C)CO)S3(=O)=O)cc1	-	-	-	-	.	.	.	.
SMILES	KDM4C inh	IDH1 mut inh	T cruzi growth-1	Pf Dd2 growth	T cruzi growth-2	T cruzi growth-3	NIH3T3 tox	3T3 cytotox 2
CO[C@@H]1CN(C)C(=O)c2cc(NC(C)=O)ccc2OC[C@H](C)N(C(=O)CC2CC2)C[C@H]1C	-	-	-	-	.	.	.	.
C[C@@H]1CN([C@H](C)CO)S(=O)(=O)c2ccc(-c3ccncc3)cc2O[C@@H]1CN(C)C(=O)Nc1ccc(F)cc1	-	.	107.7	-	97.0	-	-	39.3
CCNC(=O)Nc1ccc2c(c1)C(=O)N(C)[C@@H]1CC[C@@H](CC(=O)NCC3CCCCC3)O[C@@H]1CO2	-	.	-	-	.	.	.	.
C[C@H](CO)N1C[C@H](C)[C@H](CN(C)Cc2ccncc2)Oc2ccc(NC(=O)Nc3ccc4c(c3)OCO4)cc2C1=O	-	-	116.8	-	-	-	-	34.1
COCC#Cc1ccc([C@H]2[C@H]3CN(S(=O)(=O)c4ccccc4C)CCCCN3[C@H]2CO)cc1	-	.	-	-	.	.	.	.
C[C@@H]1CCCCO[C@H](CN(C)CC2CC2)[C@H](C)CN([C@@H](C)CO)C(=O)c2cc(NC(=O)C3CCCCC3)ccc2O1	-	-	.	.	.	.	.	.
C[C@H](CO)N1C[C@H](C)[C@@H](CN(C)C(=O)Cc2ccccn2)Oc2cc(C#Cc3ccccc3)ccc2S1(=O)=O	-	-	-	-	.	.	.	.
CN(C)CC(=O)N1[C@@H]2c3ccc(-c4ccccc4)c(=O)n3C[C@@H]2[C@@H](CO)[C@@H]1C(=O)NC1CCC1	-	.	+	.	-	-	-	-
